Each molecule was assayed against T1, Serine/threonine-protein kinase TBK1 (Homo sapiens, UniProt Q9UHD2) (assay: Inhibition of recombinant full-length TBK1 (unknown origin) using CK1tide as substrate by microfluidic mobility shift assay).
T1 sequence (Q9UHD2 whole entry): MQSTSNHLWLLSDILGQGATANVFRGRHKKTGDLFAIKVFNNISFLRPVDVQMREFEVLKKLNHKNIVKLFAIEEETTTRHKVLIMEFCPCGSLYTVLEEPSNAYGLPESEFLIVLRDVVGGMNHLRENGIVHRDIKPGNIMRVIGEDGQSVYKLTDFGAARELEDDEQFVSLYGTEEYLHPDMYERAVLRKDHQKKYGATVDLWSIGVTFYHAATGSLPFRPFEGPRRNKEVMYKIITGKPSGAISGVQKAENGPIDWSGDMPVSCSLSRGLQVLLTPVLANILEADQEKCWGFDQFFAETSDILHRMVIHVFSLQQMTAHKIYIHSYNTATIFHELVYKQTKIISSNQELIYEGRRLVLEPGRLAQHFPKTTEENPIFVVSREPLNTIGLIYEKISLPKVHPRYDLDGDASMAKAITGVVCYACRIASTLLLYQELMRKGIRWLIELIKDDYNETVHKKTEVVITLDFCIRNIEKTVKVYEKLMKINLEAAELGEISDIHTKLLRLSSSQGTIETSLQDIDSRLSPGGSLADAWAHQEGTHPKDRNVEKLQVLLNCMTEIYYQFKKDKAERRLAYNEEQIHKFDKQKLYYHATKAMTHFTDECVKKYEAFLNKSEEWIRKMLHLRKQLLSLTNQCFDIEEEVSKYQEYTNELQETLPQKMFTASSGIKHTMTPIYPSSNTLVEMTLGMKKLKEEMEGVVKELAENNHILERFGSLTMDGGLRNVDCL

Structure (SMILES) | IC50
COc1ccc(-c2nc3cc(-c4csc(C(C)=O)c4)cnc3[nH]2)cc1 | 650 nM
COc1ccc(-c2nc3cc(-c4csc(C(N)=O)c4)cnc3[nH]2)cc1 | 30 nM
CNC(=O)c1cc(-c2cnc3nc(-c4ccc(OC)cc4)[nH]c3c2)cs1 | 203 nM
COCCNC(=O)c1cc(-c2cnc3[nH]c(-c4ccc(OC)cc4)nc3c2)cs1 | 98 nM
COc1ccc(-c2nc3cc(-c4csc(C(=O)NCC(C)(C)CO)c4)cnc3[nH]2)cc1 | 100 nM
COc1ccc(-c2nc3cc(-c4csc(C#N)c4)cnc3[nH]2)cc1 | > 30000 nM
CNc1c(-c2ccc(C(=O)O)s2)cnc2[nH]c(-c3ccc(OC)cc3)nc12 | 1040 nM
COc1ccc(-c2nc3c(NCCCNC(=O)C4CCCC4)c(-c4nc(C(=O)O)cs4)cnc3[nH]2)cc1 | 36 nM
COc1ccc(-c2nc3c(NCCCNC(=O)C4CCCC4)c(-c4nc(C(=O)NCC(C)C)cs4)cnc3[nH]2)cc1 | 388 nM
COc1cc2ncn(-c3cc(OCc4ccccc4S(C)(=O)=O)c(C#N)s3)c2cc1OC [GSK-319347A] | 93 nM
O=C(O)c1ccc(-c2cnc3nc(-c4ccc(OCCN5CCCCC5)cc4)[nH]c3c2)cc1 | 859 nM
COc1ccc(-c2nc3cc(-c4cc(C(=O)O)cs4)cnc3[nH]2)cc1 | 129 nM
COc1ccc(-c2nc3ncc(-c4cc(C(=O)O)co4)cc3[nH]2)cc1 | 1050 nM
COc1ccc(-c2nc3ncc(-c4ccc(C(=O)O)s4)cc3[nH]2)cc1 | 256 nM
CNc1c(-c2ccc(C(=O)O)cc2)cnc2nc(-c3ccc(OC)cc3)[nH]c12 | 1800 nM
COc1ccc(-c2nc3c(NCCCNC(=O)C4CCCC4)c(-c4nc(C(N)=O)cs4)cnc3[nH]2)cc1 | 9 nM
COc1ccc(-c2nc3ncc(-c4csc(C(=O)O)c4)cc3[nH]2)cc1 | 49 nM
COc1ccc(-c2nc3c(NCCCNC(=O)C4CCCC4)c(C(N)=S)cnc3[nH]2)cc1 | 46 nM
COc1ccc(-c2nc3c(OCCCNC(=O)C4CCCC4)c(Br)cnc3[nH]2)cc1 | 759 nM
COc1ccc(-c2nc3c(OCCCNC(=O)C4CCCC4)c(-c4csc(C(=O)O)c4)cnc3[nH]2)cc1 | 460 nM
CCC(C)CNC(=O)c1cc(-c2cnc3[nH]c(-c4ccc(OC)cc4)nc3c2)cs1 (stereo not given) | 219 nM

The molecules below were run against T2, Inhibitor of nuclear factor kappa-B kinase subunit epsilon (Homo sapiens, UniProt Q14164) (assay: Inhibition of IKK-epsilon (unknown origin) using 5FAM-AKELDQGSLCTpSFVGTLQ-NH2 as substrate by microfluidic mobility shift assay).
T2 sequence (Q14164 whole entry): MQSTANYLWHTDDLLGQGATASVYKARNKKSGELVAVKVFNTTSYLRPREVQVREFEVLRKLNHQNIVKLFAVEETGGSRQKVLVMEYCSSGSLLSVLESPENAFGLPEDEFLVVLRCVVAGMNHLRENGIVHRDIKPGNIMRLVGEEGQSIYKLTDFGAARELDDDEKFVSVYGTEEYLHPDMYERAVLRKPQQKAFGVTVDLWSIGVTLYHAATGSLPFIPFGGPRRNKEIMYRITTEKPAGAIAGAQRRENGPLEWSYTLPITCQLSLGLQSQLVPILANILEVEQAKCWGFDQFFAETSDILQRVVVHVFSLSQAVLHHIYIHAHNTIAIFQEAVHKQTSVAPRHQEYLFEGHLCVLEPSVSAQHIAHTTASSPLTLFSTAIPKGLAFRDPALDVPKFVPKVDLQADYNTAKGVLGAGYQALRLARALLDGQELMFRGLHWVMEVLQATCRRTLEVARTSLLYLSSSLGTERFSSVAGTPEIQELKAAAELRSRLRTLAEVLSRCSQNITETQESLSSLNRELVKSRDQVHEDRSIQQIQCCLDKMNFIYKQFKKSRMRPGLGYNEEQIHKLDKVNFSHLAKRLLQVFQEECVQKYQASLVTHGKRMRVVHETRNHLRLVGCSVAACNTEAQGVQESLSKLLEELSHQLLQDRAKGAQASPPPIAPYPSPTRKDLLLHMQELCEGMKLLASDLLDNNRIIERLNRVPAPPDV
Summary of the method: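 Recombinant IKK-ε (4 nM) in HEPES buffer with 1.5 µM 5FAM-labelled peptide substrate, ATP at its K_M, and 10 mM MgCl2. The 10-point titration used half-log serial dilutions. Reactions ran at room temperature for a set time, were quenched with EDTA-containing HEPES, and were read by microfluidic mobility shift. Percent inhibition came from the ratio of phosphorylated to total peptide.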

Structure (SMILES) | IC50
COc1ccc(-c2nc3cc(-c4csc(C(C)=O)c4)cnc3[nH]2)cc1 | 6750 nM
COc1ccc(-c2nc3cc(-c4csc(C(N)=O)c4)cnc3[nH]2)cc1 | 205 nM
CNC(=O)c1cc(-c2cnc3nc(-c4ccc(OC)cc4)[nH]c3c2)cs1 | 2560 nM
COCCNC(=O)c1cc(-c2cnc3[nH]c(-c4ccc(OC)cc4)nc3c2)cs1 | 412 nM
COc1ccc(-c2nc3cc(-c4csc(C(=O)NCC(C)(C)CO)c4)cnc3[nH]2)cc1 | 330 nM
COc1ccc(-c2nc3cc(-c4csc(C#N)c4)cnc3[nH]2)cc1 | > 30000 nM
CNc1c(-c2ccc(C(=O)O)s2)cnc2[nH]c(-c3ccc(OC)cc3)nc12 | 3300 nM
COc1ccc(-c2nc3c(NCCCNC(=O)C4CCCC4)c(-c4nc(C(=O)O)cs4)cnc3[nH]2)cc1 | 158 nM
COc1ccc(-c2nc3c(NCCCNC(=O)C4CCCC4)c(-c4nc(C(=O)NCC(C)C)cs4)cnc3[nH]2)cc1 | 3230 nM
COc1cc2ncn(-c3cc(OCc4ccccc4S(C)(=O)=O)c(C#N)s3)c2cc1OC [GSK-319347A] | 469 nM
COc1ccc(-c2nc3cc(-c4cc(C(=O)O)cs4)cnc3[nH]2)cc1 | 395 nM
COc1ccc(-c2nc3ncc(-c4cc(C(=O)O)co4)cc3[nH]2)cc1 | 11600 nM
COc1ccc(-c2nc3ncc(-c4ccc(C(=O)O)s4)cc3[nH]2)cc1 | 867 nM
COc1ccc(-c2nc3c(NCCCNC(=O)C4CCCC4)c(-c4nc(C(N)=O)cs4)cnc3[nH]2)cc1 | 42 nM
COc1ccc(-c2nc3ncc(-c4csc(C(=O)O)c4)cc3[nH]2)cc1 | 114 nM
COc1ccc(-c2nc3c(NCCCNC(=O)C4CCCC4)c(C(N)=S)cnc3[nH]2)cc1 | 448 nM
COc1ccc(-c2nc3c(OCCCNC(=O)C4CCCC4)c(Br)cnc3[nH]2)cc1 | > 30000 nM
COc1ccc(-c2nc3c(OCCCNC(=O)C4CCCC4)c(-c4csc(C(=O)O)c4)cnc3[nH]2)cc1 | 1100 nM
CCC(C)CNC(=O)c1cc(-c2cnc3[nH]c(-c4ccc(OC)cc4)nc3c2)cs1 (stereo not given) | 1090 nM

What follows are molecules tested against Aurora kinase B (Homo sapiens, UniProt Q96GD4) (assay: Inhibition of aurora B (unknown origin)).
Aurora kinase B, sequence (Q96GD4 whole entry): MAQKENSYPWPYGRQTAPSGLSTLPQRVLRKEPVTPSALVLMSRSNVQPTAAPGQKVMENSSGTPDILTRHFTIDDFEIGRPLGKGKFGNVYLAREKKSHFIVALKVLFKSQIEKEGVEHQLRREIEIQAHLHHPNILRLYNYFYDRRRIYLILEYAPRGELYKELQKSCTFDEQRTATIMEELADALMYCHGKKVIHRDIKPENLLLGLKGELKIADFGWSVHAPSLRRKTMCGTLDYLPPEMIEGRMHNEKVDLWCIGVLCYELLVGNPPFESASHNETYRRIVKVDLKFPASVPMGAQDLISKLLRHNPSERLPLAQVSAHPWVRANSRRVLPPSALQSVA

Structure (SMILES) | IC50
COc1ccc(-c2nc3cc(-c4csc(C(C)=O)c4)cnc3[nH]2)cc1 | 12100 nM
COc1ccc(-c2nc3cc(-c4csc(C(N)=O)c4)cnc3[nH]2)cc1 | 2300 nM
COCCNC(=O)c1cc(-c2cnc3[nH]c(-c4ccc(OC)cc4)nc3c2)cs1 | 1380 nM
COc1ccc(-c2nc3cc(-c4csc(C(=O)NCC(C)(C)CO)c4)cnc3[nH]2)cc1 | 1680 nM
COc1ccc(-c2nc3c(NCCCNC(=O)C4CCCC4)c(-c4nc(C(=O)O)cs4)cnc3[nH]2)cc1 | 299 nM
COc1ccc(-c2nc3c(NCCCNC(=O)C4CCCC4)c(-c4nc(C(=O)NCC(C)C)cs4)cnc3[nH]2)cc1 | 2470 nM
COc1cc2ncn(-c3cc(OCc4ccccc4S(C)(=O)=O)c(C#N)s3)c2cc1OC [GSK-319347A] | > 5320 nM
COc1ccc(-c2nc3c(NCCCNC(=O)C4CCCC4)c(-c4nc(C(N)=O)cs4)cnc3[nH]2)cc1 | 284 nM
COc1ccc(-c2nc3c(NCCCNC(=O)C4CCCC4)c(C(N)=S)cnc3[nH]2)cc1 | 889 nM
COc1ccc(-c2nc3c(OCCCNC(=O)C4CCCC4)c(Br)cnc3[nH]2)cc1 | 156 nM
COc1ccc(-c2nc3c(OCCCNC(=O)C4CCCC4)c(-c4csc(C(=O)O)c4)cnc3[nH]2)cc1 | 1300 nM
CCC(C)CNC(=O)c1cc(-c2cnc3[nH]c(-c4ccc(OC)cc4)nc3c2)cs1 (stereo not given) | 2820 nM

What follows are molecules tested against T1, Serine/threonine-protein kinase TBK1 (assay: Inhibition of TBK1 in HEK293 cells after 4.5 hrs by ISRE-luciferase reporter gene assay in presence of poly I:C).
Assay type: cell-based

Structure (SMILES) | IC50
COc1ccc(-c2nc3cc(-c4csc(C(C)=O)c4)cnc3[nH]2)cc1 | 1780 nM
COc1ccc(-c2nc3cc(-c4csc(C(N)=O)c4)cnc3[nH]2)cc1 | 268 nM
CNC(=O)c1cc(-c2cnc3nc(-c4ccc(OC)cc4)[nH]c3c2)cs1 | 851 nM
COCCNC(=O)c1cc(-c2cnc3[nH]c(-c4ccc(OC)cc4)nc3c2)cs1 | 170 nM
COc1ccc(-c2nc3cc(-c4csc(C(=O)NCC(C)(C)CO)c4)cnc3[nH]2)cc1 | 136 nM
COc1ccc(-c2nc3c(NCCCNC(=O)C4CCCC4)c(-c4nc(C(=O)O)cs4)cnc3[nH]2)cc1 | 2170 nM
COc1ccc(-c2nc3c(NCCCNC(=O)C4CCCC4)c(-c4nc(C(=O)NCC(C)C)cs4)cnc3[nH]2)cc1 | 128 nM
COc1cc2ncn(-c3cc(OCc4ccccc4S(C)(=O)=O)c(C#N)s3)c2cc1OC [GSK-319347A] | 72 nM
COc1ccc(-c2nc3cc(-c4cc(C(=O)O)cs4)cnc3[nH]2)cc1 | > 30000 nM
COc1ccc(-c2nc3ncc(-c4cc(C(=O)O)co4)cc3[nH]2)cc1 | > 30000 nM
COc1ccc(-c2nc3ncc(-c4ccc(C(=O)O)s4)cc3[nH]2)cc1 | > 30000 nM
COc1ccc(-c2nc3c(NCCCNC(=O)C4CCCC4)c(-c4nc(C(N)=O)cs4)cnc3[nH]2)cc1 | 7 nM
COc1ccc(-c2nc3ncc(-c4csc(C(=O)O)c4)cc3[nH]2)cc1 | > 30000 nM
COc1ccc(-c2nc3c(NCCCNC(=O)C4CCCC4)c(C(N)=S)cnc3[nH]2)cc1 | 165 nM
COc1ccc(-c2nc3c(OCCCNC(=O)C4CCCC4)c(-c4csc(C(=O)O)c4)cnc3[nH]2)cc1 | > 3000 nM
CCC(C)CNC(=O)c1cc(-c2cnc3[nH]c(-c4ccc(OC)cc4)nc3c2)cs1 (stereo not given) | 89 nM

The molecules below were run against Cyclin-dependent kinase 2 (Homo sapiens, UniProt P24941) (assay: Inhibition of CDK2 (unknown origin)).

Structure (SMILES) | IC50
COc1ccc(-c2nc3cc(-c4csc(C(C)=O)c4)cnc3[nH]2)cc1 | > 30000 nM
COc1ccc(-c2nc3cc(-c4csc(C(N)=O)c4)cnc3[nH]2)cc1 | 984 nM
COCCNC(=O)c1cc(-c2cnc3[nH]c(-c4ccc(OC)cc4)nc3c2)cs1 | > 30000 nM
COc1ccc(-c2nc3cc(-c4csc(C(=O)NCC(C)(C)CO)c4)cnc3[nH]2)cc1 | > 30000 nM
COc1ccc(-c2nc3c(NCCCNC(=O)C4CCCC4)c(-c4nc(C(=O)O)cs4)cnc3[nH]2)cc1 | 13600 nM
COc1ccc(-c2nc3c(NCCCNC(=O)C4CCCC4)c(-c4nc(C(=O)NCC(C)C)cs4)cnc3[nH]2)cc1 | > 30000 nM
COc1cc2ncn(-c3cc(OCc4ccccc4S(C)(=O)=O)c(C#N)s3)c2cc1OC [GSK-319347A] | > 30000 nM
COc1ccc(-c2nc3c(NCCCNC(=O)C4CCCC4)c(-c4nc(C(N)=O)cs4)cnc3[nH]2)cc1 | 1450 nM
COc1ccc(-c2nc3c(NCCCNC(=O)C4CCCC4)c(C(N)=S)cnc3[nH]2)cc1 | > 30000 nM
COc1ccc(-c2nc3c(OCCCNC(=O)C4CCCC4)c(Br)cnc3[nH]2)cc1 | > 30000 nM
COc1ccc(-c2nc3c(OCCCNC(=O)C4CCCC4)c(-c4csc(C(=O)O)c4)cnc3[nH]2)cc1 | > 30000 nM
CCC(C)CNC(=O)c1cc(-c2cnc3[nH]c(-c4ccc(OC)cc4)nc3c2)cs1 (stereo not given) | > 30000 nM

Reference: ChEMBL document CHEMBL3124838, “Discovery of 6-aryl-azabenzimidazoles that inhibit the TBK1/IKK-ε kinases” (Bioorg Med Chem Lett, 2014)
